Like-named read-outs stand apart in the source and are kept apart here. Positions of bridges follow the written chain, without caps; N, C: chain ends. Non-standard residues stand in square brackets, D forms with d. Residues, ends and D or L forms follow the SMILES beside them. Nle = CCCC[C@H](N)C(=O)O
Assays:
[1] = RP-HPLC capacity factor; assay type: physicochemical; conditions: chromatographic, Grace Vydac C-18, 20-min gradient of 16-26% acetonitrile in 20 mM HCl, 1 mL/min
[2] = target: T1, MC1 receptor (Mus musculus, UniProt Q01727); experiment: In vitro competitive binding assay against ^125I-; set-up: species or system murine
T1 sequence (Q01727 whole entry): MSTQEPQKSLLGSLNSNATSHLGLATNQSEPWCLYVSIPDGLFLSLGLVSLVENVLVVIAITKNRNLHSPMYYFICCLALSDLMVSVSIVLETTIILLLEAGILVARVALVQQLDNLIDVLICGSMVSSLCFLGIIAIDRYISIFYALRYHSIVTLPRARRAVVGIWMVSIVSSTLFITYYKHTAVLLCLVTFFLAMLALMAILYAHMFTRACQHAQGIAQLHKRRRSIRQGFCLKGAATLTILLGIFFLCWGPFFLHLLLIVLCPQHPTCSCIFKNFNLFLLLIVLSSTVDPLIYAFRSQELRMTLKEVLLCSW
Method in brief: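 B16/F1 cells seeded at 2.5 × 10^5/well, grown overnight at 37 °C, then washed with binding medium (MEM, 25 mM HEPES pH 7.4, 0.2% BSA, 0.3 mM 1,10-phenanthroline). Incubated 2 h at 25 °C with ~30,000 cpm 125I-(Tyr2)-NDP-MSH plus test peptide at 10^-13 to 10^-6 M. Rinsed twice with ice-cold 0.2% BSA/0.01 M PBS (pH 7.4), lysed 5 min in 1 M NaOH, gamma-counted. Run in triplicate.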

[3] = target: T1, MC1 receptor; conditions: read-out: MC1 receptor binding affinity; B16/F1 cells; cited from earlier work

Row | Compound | Capacity factor (k') [1] | IC50 [2] [nM] | IC50 [3] [nM]
1 | RGD-Lys-(Arg^11)CCMSH: cyclic RGD motif {Arg-Gly-Asp-DTyr-Asp} attached to [Cys^3,4,10, D-Phe^7, Arg^11]α-MSH3-13 peptide via a lysine linker (RGDYDKCCEHFRWCRPV; lactam cycle c[Arg1-Gly-Asp-dTyr-Asp5]; (Arg1 alpha-amine to Asp5 side-chain carboxyl); D-Tyr4; D-Phe11; C-terminal amide; Lys6 linker) |  |  | 2.1
2 | CCCC[C@@H]1NC(=O)[C@H](CCCNC(=N)N)NC(=O)C[C@@H](C(=O)N[C@@H](CCCCN)C(=O)N[C@@H](CS)C(=O)N[C@@H](CS)C(=O)N[C@@H](CCC(=O)O)C(=O)N[C@@H](Cc2c[nH]cn2)C(=O)N[C@H](Cc2ccccc2)C(=O)N[C@@H](CCCNC(=N)N)C(=O)N[C@@H](Cc2c[nH]c3ccccc23)C(=O)N[C@@H](CS)C(=O)N[C@@H](CCCNC(=N)N)C(=O)N2CCC[C@H]2C(=O)N[C@H](C(N)=O)C(C)C)NC(=O)[C@@H](Cc2ccc(O)cc2)NC(=O)[C@H](CC(=O)O)NC1=O [RNleD-Lys-(Arg^11)CCMSH] (R[Nle]D[dY]DKCCEH[dF]RWCRPV-NH2; lactam N-5) | 4.36 | 2.99 ± 0.26 | 
3 | CC(C)[C@H](NC(=O)[C@@H]1CCCN1C(=O)[C@H](CCCNC(=N)N)NC(=O)[C@H](CS)NC(=O)[C@H](Cc1c[nH]c2ccccc12)NC(=O)[C@H](CCCNC(=N)N)NC(=O)[C@@H](Cc1ccccc1)NC(=O)[C@H](Cc1c[nH]cn1)NC(=O)[C@H](CCC(=O)O)NC(=O)[C@H](CS)NC(=O)[C@H](CS)NC(=O)[C@H](CCCCN)NC(=O)[C@@H]1CC(=O)N[C@@H](CCCNC(=N)N)C(=O)N[C@H](Cc2ccccc2)C(=O)N[C@@H](CC(=O)O)C(=O)N[C@H](Cc2ccc(O)cc2)C(=O)N1)C(N)=O [RfD-Lys-(Arg^11)CCMSH] (R[dF]D[dY]DKCCEH[dF]RWCRPV-NH2; lactam N-5) |  | 1.35 ± 0.08 | 

Now from value to compound, other results behind:

Row | Capacity factor (k') [1] | IC50 [2] [nM] | Compound | IC50 [3] [nM]
4 | 2.19 | 1.3 ± 0.36 | CC(C)[C@H](NC(=O)[C@@H]1CCCN1C(=O)[C@H](CCCNC(=N)N)NC(=O)[C@H](CS)NC(=O)[C@H](Cc1c[nH]c2ccccc12)NC(=O)[C@H](CCCNC(=N)N)NC(=O)[C@@H](Cc1ccccc1)NC(=O)[C@H](Cc1c[nH]cn1)NC(=O)[C@H](CCC(=O)O)NC(=O)[C@H](CS)NC(=O)[C@H](CS)NC(=O)[C@H](CCCCN)NC(=O)[C@@H]1CC(=O)N[C@@H](CCCNC(=N)N)C(=O)N[C@@H](CO)C(=O)N[C@@H](CC(=O)O)C(=O)N[C@H](Cc2ccc(O)cc2)C(=O)N1)C(N)=O [RSD-Lys-(Arg^11)CCMSH, c[Arg-Ser-Asp-DTyr-Asp]-Lys-Cys-Cys-Glu-His-DPhe-Arg-Trp-Cys-Arg-Pro-Val-NH2] (RSD[dY]DKCCEH[dF]RWCRPV-NH2; lactam N-5) | 
5 | 3.77 | 0.82 ± 0.06 | CC(C)[C@H](NC(=O)[C@@H]1CCCN1C(=O)[C@H](CCCNC(=N)N)NC(=O)[C@H](CS)NC(=O)[C@H](Cc1c[nH]c2ccccc12)NC(=O)[C@H](CCCNC(=N)N)NC(=O)[C@@H](Cc1ccccc1)NC(=O)[C@H](Cc1c[nH]cn1)NC(=O)[C@H](CCC(=O)O)NC(=O)[C@H](CS)NC(=O)[C@H](CS)NC(=O)[C@H](CCCCN)NC(=O)[C@@H]1CC(=O)N[C@@H](CCCNC(=N)N)C(=O)N[C@@H](Cc2ccccc2)C(=O)N[C@@H](CC(=O)O)C(=O)N[C@H](Cc2ccc(O)cc2)C(=O)N1)C(N)=O [RFD-Lys-(Arg^11)CCMSH] (RFD[dY]DKCCEH[dF]RWCRPV-NH2; lactam N-5) | 

From PMC3880595 (Journal of medicinal chemistry, 2013)
